Among the data in PubChem BioAssay are viability, differential viability (reversal) and inhibition values, retold here.

The source made the active and inactive calls.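 Rule for the calls, unless noted: active = viability at or below 30% in both replicate assays; inconclusive = viability at or below 30% in just one of the two assays; inactive = the rest.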

Assay [1] is described as follows: SK-BR-3 cell growth inhibitors, pilot screen, 24 h, human (AID 572;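 active = viability at or below 10% of carrier control in both of two separate runs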;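 note: compound exposure lasted between 18 and 24 h rather than exactly 24 h; 100% = carrier-treated control wells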). Conditions: SK-BR-3 viability, CellTiter-Glo luminescence, at 10 µM, stronger effect = lower value.
Assay [2] in a line: HUVEC growth inhibition – cell-based, human, primary screen (AID 575).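 Note: 100% = median of untreated cell wells with 0.1% DMSO on each plate.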 Conditions: HUVEC proliferation, CellTiter-Glo luminescence, 72 h; at 10 µM; stronger effect = lower value. A digest of the protocol:
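material = primary HUVEC, no more than 12 passages | input = 1250 cells per well | controls = vehicle and MePR control wells | measured by = CTG luminescence | times = 72 h compound incubation | format = collagen-coated 384-well format | read-out = % viability vs DMSO wells | doses = single 10 µM dose, 0.1% DMSO, from 5x medium stock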

Assay [3] is described as follows: growth inhibitors of H69AR lung tumor, primary screen, human, duplicate replicates (AID 580;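 active = viability at or under a set limit in both replicates, limit being median viability minus 3 SD, cut at about 48% in these data, passing the limit was not always enough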;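 note: 100% = mean luminescence of untreated wells and 0% = no signal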). Conditions: H69AR lung tumor cells viability, ATP luminescence, 72 h; at 10 µM; stronger effect = lower value.
Assay [4] can be described thus: reversal of MRP1-mediated doxorubicin resistance, pilot screen, H69AR cells, doxorubicin co-treatment (AID 601;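 active = viability loss from added drug above about 55%, and viability with drug at most 40%, in both replicates, limit read from the data, passing the limit was not always enough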). Conditions: CellTiter-Glo, 72 h, at 10 µM; for differential viability (reversal): stronger effect = higher value.
Assay [5] can be described thus: 384-well plate pilot, post-Golgi transport modulator project, inhibition of yeast transport mutant growth (AID 636; in the data active = inhibition above about 31%). Conditions: absorbance 615 nm, about 18 h, stronger effect = higher value.
A short description of assay [6]: growth suppression of yeast trafficking mutant, preliminary HTS, modulators of trafficking downstream of Golgi apparatus project, 1536-format plate, OD 615 nm (AID 637; in the data active = inhibition above about 30%). Conditions: yeast transport mutant growth, absorbance 615 nm, 18 h; stronger effect = higher value.
The mark [7] stands for this setting: H69AR cells + 2 uM doxorubicin, measured here: viability with 2 uM doxorubicin, stronger effect = lower value.
The mark [8] stands for this setting: H69AR cells, compound alone cytotoxicity.

With `CN(C)CCOC(=O)C(c1ccccc1)C1(O)CCCC1` (stereo unspecified), the viability in assay [1] is 127% (inactive); in assay [2], 92.9% (inactive); in assay [3] it was 102% (inactive); in assay [4] (setting [7]) it was 97%; in assay [4] (setting [8]), 102%. In addition, in assay [4] (H69AR cells + 2 uM doxorubicin), the differential viability (reversal) was 4.65% (inactive). Besides, the inhibition is -1.43% (inactive) in assay [5] and 2.33% (inactive) in assay [6].
In the case of `Cc1cc(C)n2nc(SCC(=O)N(C)Cc3ccccc3)nc2n1`, the viability in assay [1] was 109% (inactive); in assay [2], 107% (inactive); in assay [3], 81.7% (inactive); in assay [4] (setting [7]), 102%; in assay [4] (setting [8]), 81.7%. Also, in assay [4] (H69AR cells + 2 uM doxorubicin), the differential viability (reversal) is -20.2% (inactive). Besides, the values for the inhibition in assay [5] and in assay [6] were -6.85% (inactive) and 1.82% (inactive), respectively.
With `Cc1nc2ccc(S(=O)(=O)NCC(=O)N3CCc4ccccc4C3)cc2s1`, the viability was 87% (inactive) in assay [1]; 106% (inactive) in assay [2]; 93.5% (inactive) in assay [3]; 86.6% in assay [4] (setting [7]); 93.5% in assay [4] (setting [8]). The differential viability (reversal) in assay [4] (H69AR cells + 2 uM doxorubicin) is 6.91% (inactive). The values for the inhibition in assay [5] and in assay [6] were 2.47% (inactive) and 3.11% (inactive), respectively.
For the compound `COc1ccc(OC)c(NC(=O)CSc2nnc(-c3ccco3)n2-c2ccccc2)c1`, the viability is 59% (inactive) in assay [1]; 83% (inactive) in assay [2]; 90.4% (inactive) in assay [3]; 85.4% in assay [4] (setting [7]); 90.4% in assay [4] (setting [8]). Further, the differential viability (reversal) in assay [4] (H69AR cells + 2 uM doxorubicin) was 5.04% (inactive). The inhibition in assay [5] is -6.3% (inactive); in assay [6], 3.45% (inactive).
With `COC(=O)c1ccccc1NC(=O)C1CC=CCC1C(=O)O` (stereo unspecified), the viability in assay [1] is 117% (inactive); in assay [2] it was 99.7% (inactive); in assay [3], 84.8% (inactive); in assay [4] (setting [7]), 83.3%; in assay [4] (setting [8]), 84.8%. The differential viability (reversal) in assay [4] (H69AR cells + 2 uM doxorubicin) is 1.5% (inactive). For the same compound, the values for the inhibition in assay [5] and in assay [6] were -9.73% (inactive) and -0.81% (inactive), respectively.
Turning to `CC(C)CC1NC(=O)N(CC(=O)N2CCN(S(=O)(=O)c3ccc(Cl)cc3)CC2)C1=O` (stereo unspecified), the viability in assay [1] was 97% (inactive); in assay [2] it was 91.7% (inactive); in assay [3], 96.4% (inactive); in assay [4] (setting [7]), 116%; in assay [4] (setting [8]) it was 96.4%. For the same compound, the differential viability (reversal) in assay [4] (H69AR cells + 2 uM doxorubicin) was -19.2% (inactive). Moreover, the inhibition in assay [5] was 0% (inactive); in assay [6], 5.83% (inactive).
Turning to `CN(C)CCC=C1c2ccccc2CCc2ccccc21`, the viability in assay [1] is 95% (inactive); in assay [2], 60.6% (inactive); in assay [3], 82.3% (inactive); in assay [4] (setting [7]), 74.3%; in assay [4] (setting [8]), 82.3%. Also, the differential viability (reversal) in assay [4] (H69AR cells + 2 uM doxorubicin) was 8.06% (inactive). For the same compound, the results for the inhibition in assay [5] and in assay [6] were -3.12% (inactive) and -1.67% (inactive), respectively.
Take `COc1ccc2c(c1)c(CC(=O)O)c(C)n2C(=O)c1ccc(Cl)cc1`: the viability in assay [1] was 99% (inactive); in assay [2], 69.3% (inactive); in assay [3] it was 95.6% (inactive); in assay [4] (setting [7]), 92.3%; in assay [4] (setting [8]) it was 95.6%. Also, the differential viability (reversal) in assay [4] (H69AR cells + 2 uM doxorubicin) was 3.25% (inactive). Further, the figures for the inhibition in assay [5] and in assay [6] were -4.16% (inactive) and 0.5% (inactive), respectively.
For `Cc1nc2ncnn2c(N2CCC(C(=O)NCC3CCCO3)CC2)c1Cc1ccccc1` (stereo unspecified), the viability in assay [1] was 136% (inactive); in assay [2], 97.1% (inactive); in assay [3] it was 89.5% (inactive); in assay [4] (setting [7]), 96.3%; in assay [4] (setting [8]) it was 89.5%. Also, in assay [4] (H69AR cells + 2 uM doxorubicin), the differential viability (reversal) is -6.76% (inactive). The inhibition in assay [5] was -3.7% (inactive); in assay [6], -4.55% (inactive).
Regarding `CCc1n[nH]c2c1C(=O)CC(C)(C)C2`, the viability in assay [1] is 73% (inactive); in assay [2], 106% (inactive); in assay [3] it was 89.1% (inactive); in assay [4] (setting [7]), 90.6%; in assay [4] (setting [8]), 89.1%. Besides, the differential viability (reversal) in assay [4] (H69AR cells + 2 uM doxorubicin) was -1.54% (inactive). The inhibition in assay [5] was 2% (inactive); in assay [6], 6% (inactive).
With `CC(=O)C1=C(O)C(=O)N(C2CCCCC2)C1c1ccccc1` (stereo unspecified), the viability in assay [1] was 107% (inactive); in assay [2] it was 98.6% (inactive); in assay [3], 97.3% (inactive); in assay [4] (setting [7]), 86.4%; in assay [4] (setting [8]) it was 97.3%. Besides, the differential viability (reversal) in assay [4] (H69AR cells + 2 uM doxorubicin) is 10.9% (inactive). Further, the inhibition in assay [5] was -8.08% (inactive); in assay [6], 5.32% (inactive).
With `O=C(c1ccc(Cl)cc1)N1CCCOC1`, the viability in assay [1] is 89% (inactive); in assay [2], 113% (inactive); in assay [3], 92% (inactive); in assay [4] (setting [7]), 84.7%; in assay [4] (setting [8]), 92%. Moreover, the differential viability (reversal) in assay [4] (H69AR cells + 2 uM doxorubicin) is 7.33% (inactive). Further, the inhibition in assay [5] is -8.11% (inactive); in assay [6], -1.27% (inactive).
Turning to `O=C(NCc1cccs1)C1CC(=O)N(C2CCCC2)C1` (stereo unspecified), the viability in assay [1] was 87% (inactive); in assay [2] it was 91.1% (inactive); in assay [3], 94.4% (inactive); in assay [4] (setting [7]), 87.3%; in assay [4] (setting [8]), 94.4%. Besides, in assay [4] (H69AR cells + 2 uM doxorubicin), the differential viability (reversal) is 7.15% (inactive). For the same compound, the figures for the inhibition in assay [5] and in assay [6] were 2.6% (inactive) and 8.03% (inactive), respectively.
On to `O=C(C1CCCN(S(=O)(=O)c2cccc3nonc23)C1)N1CCC(Cc2ccccc2)CC1` (stereo unspecified), for which the viability was 103% (inactive) in assay [1]; 34.9% (inactive) in assay [2]; 71.3% (inactive) in assay [3]; 55.2% in assay [4] (setting [7]); 71.3% in assay [4] (setting [8]). The differential viability (reversal) in assay [4] (H69AR cells + 2 uM doxorubicin) is 16% (inactive). In addition, the inhibition in assay [5] is -4.21% (inactive); in assay [6], -7.17% (inactive).
Consider `Cc1nc2nc(-c3cccnc3)nn2c(C)c1Cl`, for which the viability in assay [1] is 109% (inactive); in assay [2] it was 87.4% (inactive); in assay [3] it was 102% (inactive); in assay [4] (setting [7]) it was 89.2%; in assay [4] (setting [8]), 102%. Besides, the differential viability (reversal) in assay [4] (H69AR cells + 2 uM doxorubicin) was 12.9% (inactive). Also, the inhibition in assay [5] is -3.78% (inactive); in assay [6], -3.27% (inactive).
As for `COc1ccc(/C(O)=C2\C(=O)C(=O)N(c3cc(C)on3)C2c2ccccc2OC)cc1` (stereo unspecified), the viability in assay [1] was 105% (inactive); in assay [2], 101% (inactive); in assay [3] it was 78.5% (inactive); in assay [4] (setting [7]) it was 85.3%; in assay [4] (setting [8]), 78.5%. For the same compound, the differential viability (reversal) in assay [4] (H69AR cells + 2 uM doxorubicin) is -6.79% (inactive). The inhibition in assay [5] was -8.27% (inactive); in assay [6], -5.09% (inactive).
In the case of `CCOC(=O)C1=C(N)OC2=C(C(=O)CC(C)(C)C2)C1c1ccco1` (stereo unspecified), the viability in assay [1] is 90% (inactive); in assay [2] it was 97.3% (inactive); in assay [3], 87.8% (inactive); in assay [4] (setting [7]) it was 84%; in assay [4] (setting [8]), 87.8%. Further, in assay [4] (H69AR cells + 2 uM doxorubicin), the differential viability (reversal) is 3.79% (inactive). In addition, the inhibition in assay [5] was 1.04% (inactive); in assay [6] it was 3.28% (inactive).
